Source: PubChem (several laboratories)
Myeloid diff MLP: compounds promoting myeloid differentiation. calls only at 10 µM. hit rate 1% among 360,000. ER-HoxA9 myeloid progenitors, lysozyme-GFP differentiation, flow cytometry. AID 624256;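 active = normalized GFP-positive differentiation at or above the plate's own cutoff, the solvent-only control mean plus 3 SD; inconclusive = no clear call, values can overlap the other calls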;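 note: cells exposed to compound for four days before flow analysis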
EBI2 block: blocks human EBI2 receptor beta-arrestin signaling. EBI2 beta-arrestin recruitment, luminescence, 7a,25-OHC stimulated. inhibition, % at 5 µM. hit rate 0.81% among 360,000. AID 651636; in the data active = inhibition above about 38%;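 note: enzyme fragment complementation signal reports receptor beta-arrestin coupling in cells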
Target sequence (P32249 whole entry, looked up, the tested form may be a part): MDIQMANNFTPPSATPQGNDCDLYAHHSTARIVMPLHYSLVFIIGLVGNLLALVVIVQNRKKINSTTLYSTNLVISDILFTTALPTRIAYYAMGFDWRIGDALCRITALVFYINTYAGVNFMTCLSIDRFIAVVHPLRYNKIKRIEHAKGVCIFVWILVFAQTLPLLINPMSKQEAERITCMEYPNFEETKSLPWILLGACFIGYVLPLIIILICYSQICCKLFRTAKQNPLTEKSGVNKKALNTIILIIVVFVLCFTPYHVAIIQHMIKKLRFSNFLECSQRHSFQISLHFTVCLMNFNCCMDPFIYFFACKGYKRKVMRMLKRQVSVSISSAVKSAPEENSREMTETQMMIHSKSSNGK
MC4R barr agon: agonists of human melanocortin 4 receptor (MC4R) beta-arrestin. activation, % at 8.9 µM. U2OS MC4R beta-arrestin complementation, luminescence; percent of melanotan II response, DMSO zero. hit rate 0.98% among 360,000;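 active = activation above a per-plate cutoff, the mean activation of sample wells on that plate plus 3 SD, cut at about 8% in these data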
MC4R antag cAMP: blocks human MC4R cAMP signaling. P32245. MC4R-expressing cells, MTII-stimulated cAMP, LANCE TR-FRET. inhibition, % at 6.5 µM. hit rate 0.48% among 360,000. AID 540295;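 active = inhibition above its plate's cutoff, the mean of tested wells on that plate plus 3 SD, cut at about 29% in these data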
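System – human MC4R-expressing U2OS cells · Also added – Melanotan II · Dosing – one concentration, 6.5 µM nominal · Timing – 30-min compound, 1-h challenge, 1-h detection, room temperature · Measured by – Eu-cAMP/anti-cAMP TR-FRET, emission 671 nm · Replicates – singlicate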
Granule exo inh: lytic granule exocytosis inhibition; AID 651702; inhibition, % at 10 µM; TALL-104 LAMP-1 surface exposure, flow cytometry; cells stimulated with thapsigargin and PMA; hit rate 0.66% among 360,000;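 active = inhibition above about 55%, limit read from the data; inconclusive = no clear call, values can overlap the other calls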
Granule exo CP1: lytic granule exocytosis inhibition; hit rate 11% among 1,500; inhibition, % at 10 µM; TALL-104 cells, LAMP-1 externalization, flow cytometry; stimulated with PMA plus thapsigargin; shares compounds with Granule exo inh; in the data active = inhibition above about 60%
Numbers stand for hits; . = inactive; ? = inconclusive; / = no result given; + = active, no number. Rows were chosen to be rich in hits. Some 3.7% of all compounds tested hit in one or more screens of this group.

SMILES | Myeloid diff MLP | EBI2 block | MC4R barr agon | MC4R antag cAMP | Granule exo inh | Granule exo CP1
CCOc1ccc(NC(=O)C2CCN(S(=O)(=O)c3c(C)noc3C)CC2)cc1 | . | . | . | . | . | /
COc1ccc(CC(N)c2csc(NC(=O)C(c3ccccc3)c3ccccc3)n2)cc1 (stereo not given) | . | . | . | . | . | /
O=S(=O)(c1ccccc1F)N1CCN(CC(O)c2ccccc2)CC1 (stereo not given) | . | . | . | . | 80 | .
Cc1coc2c1c(C)cc1oc(=O)c(Cc3ccccc3)c(C)c12 | . | . | . | . | 63 | .
CC(C)CC(=O)NC1(C(F)(F)F)NC(=O)N(c2ccccc2)C1=O (stereo not given) | . | . | . | . | 90.5 | .
Cc1cc(C(=O)N/N=C/c2cc(Br)ccc2OC(=O)c2ccccc2Cl)n[nH]1 | ? | . | . | . | . | /
CCOc1ccc(Cl)cc1CNCCCSc1nc(C)cc(C)n1 | . | . | . | . | 86.7 | .
O=C(O)Cc1sc(=O)[nH]c1O | . | . | . | . | 97.3 | .
CCOc1ccc(-n2c(SCC(=O)NC(C)CC)nc3n[nH]c(C)c3c2=N)cc1 (stereo not given) | . | . | . | . | . | /
CC(C)(C)C(=O)NCC12C=CC(O1)C1C(=O)N(c3ccccc3)C(=O)C12 (stereo not given) | . | . | . | . | 64.2 | .
COc1cccc(CN2CCC(C(=O)Nc3ccc(-c4cccc(C)c4)cc3)CC2)c1O | . | . | . | . | 74 | .
COc1cc(/C=C(\C#N)c2nc3ccccc3[nH]2)cc(OC)c1O | . | . | . | . | . | /
COc1ccc(NC(=O)CN(c2ccc(OC)c(Cl)c2)S(=O)(=O)c2ccccc2)cc1 | . | . | . | . | 56.3 | .
Cc1cccc(-n2nnnc2SCC(=O)c2cc(C)n(CC3CCCO3)c2C)c1 (stereo not given) | . | . | . | . | . | /
O=C(Nc1nc(-c2ccco2)cs1)c1ccccc1 | . | . | . | . | 70.9 | .
CC1CN(C(=O)/C=C/c2ccc(SC(F)F)cc2)CC(C)O1 (stereo not given) | . | . | . | . | . | /
COc1ccc(NC(=O)CCCn2c(=S)[nH]c3ccccc3c2=O)cc1 | . | . | . | . | . | /
COc1ccc(S(=O)(=O)N2CCCC(c3cc(C(=O)NCc4cccnc4)no3)C2)cc1 (stereo not given) | . | . | . | . | . | /
COc1cccc(-c2nc(NC(C)(C)C)c3ccccc3n2)c1O | . | . | . | . | 56 | .
Cc1ccc(S(=O)(=O)N(C)c2ccc(OCc3cccc(C)c3)cc2)cc1 | . | . | . | . | . | /
CC1CCN(Cc2nc(-c3ccccc3)no2)CC1 | . | . | . | . | . | /
Cc1cc(CNC(=O)COc2ccc([N+](=O)[O-])cc2)c2ccccc2n1 | . | . | . | . | 60 | .
C=CCNC(=O)CN1CCC(n2nnc3cc(C(F)(F)F)ccc32)CC1 | . | . | . | . | . | /
CCCNC(=O)Cn1sc2nc(C)cc(C)c2c1=O | . | . | . | . | 58.3 | 103.0
CN(C)CCCNc1ncnc2oc(-c3ccccc3)c(-c3ccccc3)c12 | . | . | . | . | 58.9 | .
SMILES | Myeloid diff MLP | EBI2 block | MC4R barr agon | MC4R antag cAMP | Granule exo inh | Granule exo CP1
Cc1c(C(=O)N(Cc2ccc(Cl)cc2)C2CCS(=O)(=O)C2)oc2ccccc12 (stereo not given) | . | . | . | . | 74 | .
COc1ccc(NC(=O)Nc2c(O)ccc3ccccc23)cc1 | . | . | . | . | 87.3 | .
c1ccc(CNc2c3ccccc3nc3ccccc23)cc1 | / | . | . | . | 61 | .
Cc1ccc(Nc2cc(C)c(O)c(C)c2)cc1 | . | . | . | . | 67.3 | .
c1ccc2[nH]c(Cn3nnc4ccccc43)nc2c1 | . | . | . | . | 59.1 | .
O=C(Nc1ccc(Cl)c(Cl)c1)N[C@@H]1CC[C@@H](CCn2cc(C3CCCCC3)nn2)O[C@@H]1CO | . | . | / | / | . | /
Cc1cc(NCc2ccccn2)n2ncc(-c3ccc(Cl)cc3)c2n1 | . | . | . | . | 82.0 | .
CCN(Cc1ccc(C#CCCO)cc1)CC1CCCN(CCc2cccc(F)c2)C1 (stereo not given) | . | . | . | . | 88 | .
COc1cc(/C=C(\NC(=O)c2ccccc2)C(=O)NC(C(=O)O)c2ccccc2)cc(OC)c1OC (stereo not given) | . | . | . | . | . | /
Cc1ccc(C(=O)NCC(c2ccco2)N2CCCCC2)s1 (stereo not given) | . | . | . | . | . | /
COc1ccccc1NC(=O)c1cc(S(=O)(=O)N2CCc3ccccc32)ccc1F | . | . | . | . | 74 | .
C=CCc1ccc(OCC(O)CN2CCC(Cc3ccccc3)CC2)c(OC)c1 (stereo not given) | . | . | . | . | 56.1 | .
COCCN(CC(=O)Nc1cccc(C)c1C)C(=O)/C=C/c1ccc2c(c1)OCCO2 | . | . | . | . | . | /
Cc1cc(C)c(OCC(=O)OCC(=O)N2CCN(C(=O)c3ccco3)CC2)c(C)c1 | . | . | . | . | . | /
Cc1cc(N2CCN(c3ncccn3)CC2)nc2c(C)cccc12 | . | . | . | . | 71.8 | .
Cc1cc(NS(C)(=O)=O)c(=O)n(Cc2c(F)cccc2Cl)c1 | . | . | . | . | . | /
CC(=O)Nc1ccc(N=c2cc([N+](=O)[O-])cc(Cl)n2O)cc1 | . | . | . | . | . | /
COc1ccc(NC(=O)CSc2nnc(-c3ccco3)c(-c3ccco3)n2)cc1OC | . | . | . | . | . | /
Cc1ccccc1NC(=O)Cc1nc(COC(=O)/C=C/c2ccc(F)cc2)cs1 | . | . | . | . | . | /
CCN(CC)CCCC(C)NC(=O)c1c(NC(=O)c2ccccc2)sc2c1CCCC2 (stereo not given) | . | . | . | . | 78 | .
CCOc1ccccc1CN1CCN(CCCc2ccccc2)CC1CCO (stereo not given) | . | . | . | . | 62.8 | .
CCOc1cc(CNCc2ccccc2)ccc1OCc1ccc(Cl)cc1 | . | . | . | . | 90.4 | .
O=C(CN1CCN(C(C(=O)Nc2cc(C(F)(F)F)ccc2Cl)c2ccccc2)CC1)NC1CC1 (stereo not given) | . | . | . | . | 79.8 | .
c1ccc(CNc2nc(N3CCN(Cc4ccccc4)CC3)nc3ccccc23)cc1 | . | . | . | . | 101 | .
CCOc1ccccc1C(=O)Nc1ccc(NC(=O)c2ccccc2)cc1 | . | . | . | . | . | /
COc1ccccc1NC(=O)N(C)C[C@@H]1OCc2cn(nn2)CCCC(=O)N([C@H](C)CO)C[C@H]1C | . | . | . | . | . | /
Cc1ccccc1OCC(=O)Nc1cccc(C(=O)O)c1 | . | . | . | . | . | /
